# In publication PMC6803818 (Future Medicinal Chemistry, 2019):
# Entries after “also recorded” stand apart in the source; their conditions may differ. Read-outs that look alike come from different tables or passages of the source.
# Experiments:
# [1] = biological target: p53 Y220C DBD (94-312) (Homo sapiens, UniProt P04637, M133L/N239Y/N268D/V203A/Y220C); experiment: Light scattering assay, aggregation kinetics at 37°C; format: biochemical; conditions: for slowing of initial rate of Y220C aggregation relative to PK9318: 15 μM compound
# [2] = test system: HUH-7 cells (homozygous p53-Y220C); experiment: Cell viability, 72 h incubation; format: cell-based, human; conditions: for p53-Y220C-dependent cell viability reduction: HUH-7 versus HUH-7 p53 KO
# How it was run: (§1)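 HUH-7 (Y220C) cells and an isogenic CRISPR/Cas9 p53 knockout clone (HUH7-F1: codon-124 frameshift on one allele, deletion of residues 125–223 on the other) were exposed to 0.6–15 μM test compound for 72 h. Viability was read in quadruplicate and normalized to blank (=1) and no-cell (=0) controls. Data are mean ± SEM of triplicates, with a paired t-test comparing parental and knockout lines.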
# [3] = biological target: p53-Y220C DBD (Homo sapiens, UniProt P04637, M133L/N239Y/N268D/V203A/Y220C); experiment: Isothermal titration calorimetry; format: binding
# [4] = Cell viability, 72 h incubation, isogenic knockout; format: cell-based, human; conditions: human
# How it was run: as §1
# [5] = test system: NUGC-3 (Y220C) and NUGC-4 (wild-type p53); experiment: Cell viability of gastric cancer cell lines, 72 h; format: cell-based, human; conditions: NUGC-3 (Y220C) versus NUGC-4 (wild-type p53)
# [6] = test system: cancer cell lines with homozygous Y220C mutation; conditions: cited from earlier work
# [7] = biological target: p53 wild type (Homo sapiens, UniProt P04637); experiment: DSF with wild type p53 DBD; format: binding; conditions: same conditions as in Table 1 (250 μM)
# How it was run: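 Thermal shift of the p53 DNA-binding domain (8 μM) with 10× SYPRO Orange in 25 mM KPi (pH 7.2), 150 mM NaCl, 1 mM TCEP, at 5% (v/v) final DMSO. Test compound was present at 250 μM. ΔTm = Tm (protein + ligand) − Tm (protein alone).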
# [8] = test system: HUH-7 p53 KO cells (HUH7-F1); experiment: Cell viability, 72 h incubation, isogenic knockout; format: cell-based, human; conditions: 0.6 to 15 μM, 72 h, HUH-7 p53 KO
# How it was run: as §1
# [9] = biological target: stabilized p53-Y220C DBD (Homo sapiens, UniProt P04637, M133L/N239Y/N268D/V203A/Y220C); experiment: Differential scanning fluorimetry; format: binding; conditions: compound concentration 250 μM, 8-μM protein
# How it was run: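 Thermal shift by DSF used 8 μM stabilized human p53 DBD (residues 94–312, M133L/V203A/N239Y/N268D plus Y220C) with 10× SYPRO Orange. Buffer was 25 mM KPi pH 7.2, 150 mM NaCl, 1 mM TCEP, with 5% (v/v) DMSO final. Test compound was at 250 μM. ΔTm = Tm(mutant + ligand) − Tm(mutant), averaged over replicate runs.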
# [10] = read-out: ITC KD, ¶ single measurement with ITC fit error, # mean of at least three independent measurements with SEM
smiles,measurement,setting,value
CCn1c2ccc(CNC)cc2c2ccc(-c3cc(C)cs3)cc21 [PK9328],slowing of initial rate of Y220C aggregation relative to PK9318,[1],by a factor of two
same,cell viability,"[2]; 7.5 μM, 72 h, HUH-7",complete viability loss
same,concentration inducing viability loss,"[2]; 72 h, HUH-7",≥ 3.75 mM
same,p53-Y220C-dependent cell viability reduction,[2]; 72 h,p53-Y220C-dependent cell viability reduction was observed
same,p53-Y220C-dependent cell viability reduction,"[2]; 72 h, listed as PK3328",Y220C-mutant-specific viability reduction
same,Kd,[3]; [10],1.7 ± 0.2 µM
same,"viability at 72 h, 7.5 µM",[4],> 50%
same,preferential viability reduction in p53-Y220C cells,[5],preferential viability reduction in p53-Y220C cells
Cn1cc(-c2ccccc2)c(-n2cccc2)n1 [PK7088],effect in Y220C cancer cell lines,[6],induced a mutant-specific increase in the amount of correctly folded protein and upregulation of p53 target genes p21 and NOXA
CCn1c2ccc(CNC)cc2c2ccc(-c3cscn3)cc21 [PK9323],stabilization of the wild type in DSF,[7],neither the starting scaffold PK083 nor the second-generation carbazole PK9323 did show any stabilization of the wild type
same,preferential viability reduction in p53-Y220C cells,[5],preferential viability reduction in p53-Y220C cells
CCn1c2ccc(CNC)cc2c2ccc(-c3ccoc3)cc21 [PK9321],Kd,[3]; [10],5.6 ± 1.1 µM
CCn1c2ccc(CNC)cc2c2ccc(-c3cc(C)c(C)s3)cc21 [PK9329],effect on viability,"[2]; 0.6 to 15 μM, 72 h, HUH-7",did not have a significant effect on the viability
same,p53-Y220C-dependent cell viability reduction,[2]; 72 h,did not show any p53-Y220C-dependent viability reduction
same,effect on viability,[8],did not have a significant effect on the viability
CCn1c2ccc(CNC)cc2c2ccc(-c3ccc(C)s3)cc21 [PK9327],slowing of initial rate of Y220C aggregation relative to PK9318,[1],by a factor of two
CCn1c2ccc(CNC)cc2c2ccc(-c3ccco3)cc21 [PK9320],Kd,[3]; [10],4 µM
same,DSF ΔTM (°C),[9]; 250 µM,3.7 ± 0.0 °C
same,preferential viability reduction in p53-Y220C cells,[5],preferential viability reduction in p53-Y220C cells
CCn1c2ccc(CNC)cc2c2ccc(Br)cc21 [PK9284],affinity increase compared with PK083,[3],ca. tenfold
same,Kd,[3]; [10],14.2 ± 2 µM
same,DSF ΔTM (°C),[9],3.0 ± 0.1 °C
CCOc1ccc2c3cc(CNC)ccc3n(CC)c2c1 [PK9295],Kd,[3],62 ± 6.5 µM
CCn1c2ccc(CNC)cc2c2ccc(-c3cccs3)cc21 [PK9318],lowering of initial aggregation rate versus no compound,"[1]; 30 μM compound, 1:10 protein–ligand ratio",approximately sixfold lower initial aggregation rate
same,cell viability,"[2]; 15 μM, 72 h, HUH-7",complete viability loss
same,concentration inducing viability loss,"[2]; 72 h, HUH-7",≥ 3.75 mM
same,p53-Y220C-dependent cell viability reduction,[2]; 72 h,p53-Y220C-dependent cell viability reduction was observed; also recorded: Y220C-mutant-specific viability reduction
same,viability at 7.5 µM,"[2]; Homo sapiens, Huh-7, 72 h, read-out: cell viability",58%
same,DSF ΔTM (°C),[9]; 250 µM,3.6 ± 0.2 °C
same,"viability at 72 h, 7.5 µM",[4],88%
same,"viability at 72 h, 15 µM",[4],40%
same,preferential viability reduction in p53-Y220C cells,[5],preferential viability reduction in p53-Y220C cells
